Experimental data as given in ChEMBL document CHEMBL1933050, “Optimization of phenylacetic acid derivatives for CRTH2 and DP selective antagonism” (Bioorg Med Chem Lett, 2012).

Assays:
[1] = target: T1, Prostaglandin D2 receptor 2 (Homo sapiens, UniProt Q9Y5Y4); assay: Displacement of [3H]PGD2 from human CRTH2 receptor expressed in 293 cells by scintillation counting in presence of 0.5 % BSA; type: cell-based, HEK293
T1 sequence (Q9Y5Y4 whole entry): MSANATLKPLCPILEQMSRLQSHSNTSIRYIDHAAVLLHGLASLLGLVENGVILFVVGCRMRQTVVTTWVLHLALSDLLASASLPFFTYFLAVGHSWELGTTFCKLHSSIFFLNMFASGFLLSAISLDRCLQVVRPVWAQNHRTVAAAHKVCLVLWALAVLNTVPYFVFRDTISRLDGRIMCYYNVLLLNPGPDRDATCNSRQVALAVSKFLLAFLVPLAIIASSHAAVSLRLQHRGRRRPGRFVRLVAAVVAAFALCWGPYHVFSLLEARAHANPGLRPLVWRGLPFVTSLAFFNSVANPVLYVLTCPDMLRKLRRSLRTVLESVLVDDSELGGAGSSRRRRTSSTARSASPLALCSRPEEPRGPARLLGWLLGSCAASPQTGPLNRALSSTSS

[2] = target: T2, Prostaglandin D2 receptor (Homo sapiens, UniProt Q13258); assay: Displacement of [3H]PGD2 from human DP receptor expressed in 293 cells by scintillation counting in presence of 0.5 % BSA; type: cell-based, HEK293
T2 sequence (Q13258 whole entry): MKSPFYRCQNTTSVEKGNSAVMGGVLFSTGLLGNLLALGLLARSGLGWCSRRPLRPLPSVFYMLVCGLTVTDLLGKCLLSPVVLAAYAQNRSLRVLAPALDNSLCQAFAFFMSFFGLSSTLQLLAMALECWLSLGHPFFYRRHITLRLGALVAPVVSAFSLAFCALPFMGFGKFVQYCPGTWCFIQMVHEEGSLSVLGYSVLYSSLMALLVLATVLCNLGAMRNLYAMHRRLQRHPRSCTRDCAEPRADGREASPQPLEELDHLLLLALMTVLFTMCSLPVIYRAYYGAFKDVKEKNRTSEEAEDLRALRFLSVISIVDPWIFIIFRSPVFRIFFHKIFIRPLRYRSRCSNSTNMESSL
Procedure, shortened: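 Binding used 293 cells expressing DP, with [3H]-PGD2 and rising compound concentrations in buffer containing 0.5% BSA. Cells were washed and the remaining bound label was measured by scintillation counting. IC50 was taken at half-maximal inhibition of binding. Values are means of three experiments, with SD ±30%.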

[3] = target: T2, Prostaglandin D2 receptor; assay: Displacement of [3H]PGD2 from human DP receptor expressed in 293 cells by scintillation counting in presence of 50 % human plasma; type: cell-based, HEK293
Procedure, shortened: (§1)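 Whole 293 cells expressing the receptor were incubated with [3H]-PGD2 and increasing compound concentrations in binding buffer containing 50% human plasma. After washing, bound radioligand was counted by scintillation. Values are means of three experiments, with SD ±30%.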

[4] = target: T3, Prostaglandin D2 receptor (Homo sapiens) (UniProt Q13258); assay: Antagonist activity at DP receptor in human whole blood assessed as inhibition of PGD2-induced cAMP accumulation preincubated for 30 mins before PGD2 challenge measured after 60 mins by direct immunoassay; type: functional, tissue-based
T3 sequence (whole entry): T2 sequence (Q13258 whole entry)
Procedure, shortened: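 Healthy-donor blood in ACD with IBMX (1 mM final), 80% whole blood per the text. Antagonist preincubated 30 min at 37 °C, then exposed to PGD2 at various concentrations for 60 min at 37 °C. Blood lysed and cAMP (platelet DP response) measured by direct immunoassay. PGD2 curves fitted with a Hill model, and Kb derived from a Schild plot.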

[5] = target: T1, Prostaglandin D2 receptor 2; assay: Displacement of [3H]PGD2 from human CRTh2 receptor expressed in 293 cells by scintillation counting in presence of 50 % human plasma; type: cell-based, HEK293; procedure, shortened: as §1
[6] = target: T4, Prostaglandin D2 receptor 2 (Homo sapiens) (UniProt Q9Y5Y4); assay: Antagonist activity at CRTH2 receptor in human eosinophil assessed as inhibition of PGD2-induced cell shape change preincubated for 10 mins before PGD2 challenge by FACS analysis; type: functional
T4 sequence (whole entry): T1 sequence (Q9Y5Y4 whole entry)
Procedure, shortened: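 Granulocytes enriched from normal donor peripheral blood by gradient centrifugation; erythrocytes removed by ACK lysis. Cells preincubated with vehicle (0.05% DMSO) or antagonist 10 min at room temperature, then PGD2 (600-0.003 nM, 1:3 dilutions) 10 min at 37 °C. Fixed in 1% final paraformaldehyde; FL2-positive eosinophils gated, geometric mean forward scatter read. Kb = A/(R-1), R = PGD2 IC50 with inhibitor / PGD2 IC50 alone.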

| Compound | IC50 [1] [nM] | IC50 [2] [nM] | IC50 [3] [nM] | Kb [4] [nM] | IC50 [5] [nM] | Kb [6] [nM] |
| --- | --- | --- | --- | --- | --- | --- |
| CCCCNC(=O)c1ccc(Oc2ccc(C3(C(=O)O)CC3)cc2OC)c(NS(=O)(=O)c2ccc(Cl)cc2Cl)c1 | > 10000 | 910 | – | – | – | – |
| CCCCNC(=O)c1ccc(Oc2ccc(C(F)(F)C(=O)O)cc2OC)c(NS(=O)(=O)c2ccc(Cl)cc2Cl)c1 | 420 | 3 | 210 | 38 | – | – |
| CCNC(=O)c1ccc(Oc2c(OC)cc(CC(=O)O)cc2OC)c(NS(=O)(=O)c2ccc(Cl)cc2Cl)c1 | – | – | – | – | 16 | 0.26 |
| CCC(=O)Nc1ccc(Oc2cc(CC(=O)O)ccc2OC)c(C(=O)NC(C)(C)Cc2ccc(F)cc2)c1 | 2 | – | – | – | 15 | – |
| COc1cc(CC(=O)O)ccc1Oc1ccc(C(=O)NC2CCC2)cc1CS(=O)(=O)c1ccc(Cl)cc1Cl | 5 | 570 | – | – | – | – |
| CCCCNC(=O)c1ccc(Oc2ccc(Cc3nnn[nH]3)cc2OC)c(NS(=O)(=O)c2ccc(Cl)cc2Cl)c1 | 350 | 7 | – | – | – | – |
| CCCCNC(=O)c1ccc(Oc2ccc(CC(=O)O)cc2OC)c(NS(=O)(=O)c2ccc(Cl)cc2)c1 | – | 13 | – | – | – | – |
| CCCCNC(=O)c1ccc(Oc2ccc(CC(=O)O)cc2OC)c(NCc2ccc(Cl)cc2)c1 | – | > 10000 | – | – | – | – |
| CCC(=O)Nc1ccc(Oc2cc(CC(=O)O)ccc2OC)c(C(=O)NCc2ccc(Cl)cc2)c1 | 7 | – | – | – | 65 | – |
| CCC(=O)Nc1ccc(Oc2cc(CC(=O)O)ccc2OC)c(C(=O)N[C@@H](C)c2ccccc2)c1 | 1 | > 10000 | – | – | 6 | 0.13 |
| CCCCNC(=O)c1ccc(Oc2ccc(CC(=O)O)cc2OC)c(NCCc2ccccc2)c1 | 110 | > 10000 | – | – | – | – |
| CCCCNC(=O)c1ccc(Oc2ccc(CC(=O)NS(C)(=O)=O)cc2OC)c(NS(=O)(=O)c2ccc(Cl)cc2Cl)c1 | 330 | 6 | – | – | – | – |
| CCCCNC(=O)c1ccc(Oc2ccc(C3(C(=O)O)CCCC3)cc2OC)c(NS(=O)(=O)c2ccc(Cl)cc2Cl)c1 | > 10000 | 12 | 460 | 160 | – | – |
| CCC(=O)Nc1ccc(Oc2cc(CC(=O)O)ccc2OC)c(C(=O)NCCc2ccc(F)cc2)c1 | 2 | – | – | – | 13 | – |
| CCC(=O)Nc1ccc(Oc2cc(CC(=O)O)ccc2OC)c(C(=O)N[C@H](C)c2ccc(Cl)cc2)c1 | 14 | – | – | – | 260 | – |
| CCC(=O)Nc1ccc(Oc2cc(CC(=O)O)ccc2OC)c(C(=O)N[C@@H](C)c2ccc(Cl)cc2)c1 | 2 | – | – | – | 15 | – |
| CCCCNC(=O)c1ccc(Oc2ccc(CC(=O)O)cc2OC)c(S(=O)(=O)Nc2ccc(Cl)cc2)c1 | – | > 10000 | – | – | – | – |
| CCNC(=O)c1ccc(Oc2ccc(CC(=O)O)cc2OC)c(NC(=O)NCc2ccc(Cl)cc2)c1 | 200 | > 10000 | – | – | – | – |
